Reference: ChEMBL document CHEMBL5058577, “EUbOPEN Chemogenomics Library 2 (Multiplex)” (2022)

Test system: HEK-293T
Assay: Multiplex assay against HEK293T
Type: toxicity, cell-based
Conditions: human
Summary of the method: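 Tubulin, mitochondrial-mass and membrane-permeability phenotypes are per cents of healthy-nucleus cells. Cells were gated by CellPathfinder machine learning into Hoechst high-intensity objects or normal cells, normal cells into healthy, pyknosed or fragmented nuclei, and pyknosed cells into mitotic or apoptotic. Before that, live cells stained at seeding with Hoechst33342, BioTracker Green Microtubule Cytoskeleton Dye, MitoTracker Red and Annexin V Alexa Fluor 680 were imaged on a CQ1 microscope at 37°C and 5% CO2 after compound addition.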

[1] = 12 h, 1 µM, compound concentration 1 uM, replicate 1
[2] = 12 h, 1 µM, compound concentration 1 uM, replicate 2
[3] = 12 h, 10 µM, compound concentration 10 uM, replicate 1
[4] = 12 h, 10 µM, compound concentration 10 uM, replicate 2
[5] = 24 h, 1 µM, compound concentration 1 uM, replicate 1
[6] = 24 h, 1 µM, compound concentration 1 uM, replicate 2
[7] = 24 h, 10 µM, compound concentration 10 uM, replicate 1
[8] = 24 h, 10 µM, compound concentration 10 uM, replicate 2
[9] = 48 h, 1 µM, compound concentration 1 uM, replicate 1
[10] = 48 h, 1 µM, compound concentration 1 uM, replicate 2
[11] = 48 h, 10 µM, compound concentration 10 uM, replicate 1
[12] = 48 h, 10 µM, compound concentration 10 uM, replicate 2

Compound: COc1cc2nc(N3CCN(C(=O)c4ccco4)CC3)nc(N)c2cc1OC.Cl [PRAZOSIN HYDROCHLORIDE]
- Population Apoptotic (%) [1]: 32%
- Population Fragmented Nuclei (%) [1]: 10%
- Population Healthy Nuclei (%) [1]: 77%
- Population Hoechst High Intensity Objects (%) [1]: 6%
- Population Membrane Permeable-Phenotype (%) [1]: 0%
- Population Mitochondria Different-Phenotype (%) [1]: 35%
- Population Mitotic Cells (%) [1]: 67%
- Population Normal (%) [1]: 93%
- Population Pyknosed Nuclei (%) [1]: 11%
- Population Tubulin-Different-Phenotype (%) [1]: 23%
- Total Cell Count [1]: 448
- Population Apoptotic (%) [2]: 56%
- Population Fragmented Nuclei (%) [2]: 6%
- Population Mitochondria Different-Phenotype (%) [2]: 66%
- Population Mitotic Cells (%) [2]: 43%
- Population Pyknosed Nuclei (%) [2]: 16%
- Population Tubulin-Different-Phenotype (%) [2]: 22%
- Total Cell Count [2]: 290
- Population Apoptotic (%) [3]: 38%
- Population Fragmented Nuclei (%) [3]: 9%
- Population Healthy Nuclei (%) [3]: 75%
- Population Hoechst High Intensity Objects (%) [3]: 10%
- Population Membrane Permeable-Phenotype (%) [3]: 0%
- Population Mitochondria Different-Phenotype (%) [3]: 62%
- Population Mitotic Cells (%) [3]: 61%
- Population Normal (%) [3]: 89%
- Population Pyknosed Nuclei (%) [3]: 14%
- Population Tubulin-Different-Phenotype (%) [3]: 45%
- Total Cell Count [3]: 348
- Population Apoptotic (%) [4]: 55%
- Population Fragmented Nuclei (%) [4]: 5%
- Population Healthy Nuclei (%) [4]: 77%
- Population Hoechst High Intensity Objects (%) [4]: 9%
- Population Mitochondria Different-Phenotype (%) [4]: 61%
- Population Mitotic Cells (%) [4]: 44%
- Population Normal (%) [4]: 90%
- Population Pyknosed Nuclei (%) [4]: 16%
- Population Tubulin-Different-Phenotype (%) [4]: 25%
- Total Cell Count [4]: 404
- Population Apoptotic (%) [5]: 38%
- Population Fragmented Nuclei (%) [5]: 9%
- Population Healthy Nuclei (%) [5]: 82%
- Population Hoechst High Intensity Objects (%) [5]: 3%
- Population Membrane Permeable-Phenotype (%) [5]: 0%
- Population Mitochondria Different-Phenotype (%) [5]: 25%
- Population Mitotic Cells (%) [5]: 61%
- Population Normal (%) [5]: 96%
- Population Pyknosed Nuclei (%) [5]: 7%
- Population Tubulin-Different-Phenotype (%) [5]: 10%
- Total Cell Count [5]: 660
- Population Apoptotic (%) [6]: 51%
- Population Healthy Nuclei (%) [6]: 80%
- Population Hoechst High Intensity Objects (%) [6]: 5%
- Population Mitochondria Different-Phenotype (%) [6]: 45%
- Population Mitotic Cells (%) [6]: 48%
- Population Normal (%) [6]: 94%
- Population Pyknosed Nuclei (%) [6]: 10%
- Population Tubulin-Different-Phenotype (%) [6]: 16%
- Total Cell Count [6]: 364
- Population Apoptotic (%) [7]: 50%
- Population Fragmented Nuclei (%) [7]: 12%
- Population Healthy Nuclei (%) [7]: 77%
- Population Hoechst High Intensity Objects (%) [7]: 5%
- Population Membrane Permeable-Phenotype (%) [7]: 0%
- Population Mitochondria Different-Phenotype (%) [7]: 40%
- Population Mitotic Cells (%) [7]: 50%
- Population Normal (%) [7]: 94%
- Population Pyknosed Nuclei (%) [7]: 9%
- Population Tubulin-Different-Phenotype (%) [7]: 32%
- Total Cell Count [7]: 463
- Population Apoptotic (%) [8]: 54%
- Population Fragmented Nuclei (%) [8]: 11%
- Population Healthy Nuclei (%) [8]: 78%
- Population Membrane Permeable-Phenotype (%) [8]: 1%
- Population Mitochondria Different-Phenotype (%) [8]: 42%
- Population Mitotic Cells (%) [8]: 45%
- Population Pyknosed Nuclei (%) [8]: 10%
- Population Tubulin-Different-Phenotype (%) [8]: 20%
- Total Cell Count [8]: 534
- Population Apoptotic (%) [9]: 36%
- Population Fragmented Nuclei (%) [9]: 17%
- Population Healthy Nuclei (%) [9]: 76%
- Population Hoechst High Intensity Objects (%) [9]: 1%
- Population Membrane Permeable-Phenotype (%) [9]: 1%
- Population Mitochondria Different-Phenotype (%) [9]: 16%
- Population Mitotic Cells (%) [9]: 63%
- Population Normal (%) [9]: 98%
- Population Pyknosed Nuclei (%) [9]: 5%
- Population Tubulin-Different-Phenotype (%) [9]: 8%
- Total Cell Count [9]: 1114
- Population Apoptotic (%) [10]: 38%
- Population Fragmented Nuclei (%) [10]: 16%
- Population Hoechst High Intensity Objects (%) [10]: 2%
- Population Membrane Permeable-Phenotype (%) [10]: 0%
- Population Mitochondria Different-Phenotype (%) [10]: 23%
- Population Mitotic Cells (%) [10]: 61%
- Population Normal (%) [10]: 97%
- Population Pyknosed Nuclei (%) [10]: 6%
- Population Tubulin-Different-Phenotype (%) [10]: 9%
- Total Cell Count [10]: 636
- Population Apoptotic (%) [11]: 33%
- Population Fragmented Nuclei (%) [11]: 17%
- Population Healthy Nuclei (%) [11]: 75%
- Population Hoechst High Intensity Objects (%) [11]: 4%
- Population Membrane Permeable-Phenotype (%) [11]: 2%
- Population Mitochondria Different-Phenotype (%) [11]: 32%
- Population Mitotic Cells (%) [11]: 66%
- Population Normal (%) [11]: 95%
- Population Pyknosed Nuclei (%) [11]: 7%
- Population Tubulin-Different-Phenotype (%) [11]: 17%
- Total Cell Count [11]: 693
- Population Apoptotic (%) [12]: 23%
- Population Fragmented Nuclei (%) [12]: 14%
- Population Healthy Nuclei (%) [12]: 78%
- Population Membrane Permeable-Phenotype (%) [12]: 1%
- Population Mitochondria Different-Phenotype (%) [12]: 21%
- Population Mitotic Cells (%) [12]: 76%
- Population Tubulin-Different-Phenotype (%) [12]: 11%
- Total Cell Count [12]: 778
